Sampled rows, rich in hits. Any-hit rate of the full collection: about 3.8%.
V-ATPase pHluor – regulators of yeast V-ATPase proton pumping, primary screen, pHLuorin cytosolic pH fluorescence. S. cerevisiae. response, % at 10 µM. 350,000 compounds, 0.37% hits. AID 504577, 2011; in the data active means response mostly above about 7.3%, no sharp cut-off; inactive means mostly below about 5.4%; further: actives read high
MPTP inh – mitochondrial permeability transition pore inhibitors, primary screen, biochemical, isolated mouse mitochondria, absorbance. 360,000 compounds, 1.4% hits. Ca2+ swelling absorbance, 30 min. AID 602449, 2012. inhibition, % at 10 µM;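 active means inhibition of 50% or more, scaled per plate between neutral and stimulator controls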;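 further: 0% = DMSO wells given calcium and 100% = 1 mM EGTA wells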
T cell modulator – modulators of CD8 T cell-vesicle binding, primary screen, mouse 2C CD8+ T cells, flow cytometry | 330,000 compounds, 0.068% hits | response (vesicle binding), % at 7 µM | 2C CD8+ T cell-vesicle binding; active compounds read low;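 active means response, share of CD8 T cells binding vesicles, and their 90th percentile fluorescence all below set limits, cut at about 80% in these data, passing the limit was not always enough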;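 further: values below 100% mean blocked vesicle binding to the CD8+ T cells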
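Assay system – 2C mouse CD8+ T cells · Also added – QL9-loaded Drosophila micro-vesicles · Timing – Cell–vesicle co-incubation 1.5 h at 37 °C, staining 20 min on ice · Signal – flow cytometry of vesicle-bound cells · Measure – percent CD8+ FL2 mean versus row control · Controls – Peptide-free naked vesicles (low) and QL9 vesicles with 0.7% DMSO vehicle (high)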
Exocytosis inh – LAMP-1 surface exposure blockers, TALL-104 cells – cell-based, flow cytometry, MLPCN library, primary screen. inhibition, % at 10 µM. 360,000 compounds, 0.66% hits. AID 651702, 2012. TALL-104 LAMP-1 surface exposure; cells stimulated with thapsigargin and PMA;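 active means inhibition above about 55%, limit read from the data; inconclusive means no clear call, values can overlap the other calls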
Beta2AR agonist – beta2AR agonists driving receptor internalization, primary screen, cell-based, FAP fluorogen, flow cytometry | Beta-2 adrenergic receptor (Homo sapiens), P07550 | Am2.2-beta2AR cells | response, % (test concentration not listed) | 340,000 compounds, 0.43% hits | AID 504454, 2011;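 active means response above a set limit, near 3 SD of response in nonfluorescent compounds, cut at about 42% in these data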
Target sequence (P07550 whole entry, looked up): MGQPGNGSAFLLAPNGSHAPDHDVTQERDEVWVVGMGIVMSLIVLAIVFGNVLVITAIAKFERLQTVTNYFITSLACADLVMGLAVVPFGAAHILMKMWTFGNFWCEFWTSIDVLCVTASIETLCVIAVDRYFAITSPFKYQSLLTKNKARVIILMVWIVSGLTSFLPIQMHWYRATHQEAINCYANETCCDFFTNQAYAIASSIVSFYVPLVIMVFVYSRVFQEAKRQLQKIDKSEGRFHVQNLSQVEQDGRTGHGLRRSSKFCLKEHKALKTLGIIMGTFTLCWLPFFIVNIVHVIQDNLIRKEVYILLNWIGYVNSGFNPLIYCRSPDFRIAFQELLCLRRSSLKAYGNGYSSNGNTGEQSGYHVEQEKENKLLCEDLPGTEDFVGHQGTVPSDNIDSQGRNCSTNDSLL
rCAG binder-1 – binders of r(CAG) RNA repeats, primary screen, biochemical, fluorescence; r(CAG) RNA repeat, TO-PRO-1 dye displacement fluorescence; inhibition, % at 3 µM; 370,000 compounds, 1.3% hits;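 active means inhibition above the plate cutoff, the mean of all test compounds on that plate plus 3 SD, cut at about 35% in these data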;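 further: 0% = DMSO alone and 100% = 100 µM mitoxantrone as full dye displacement; higher means more dye released from RNA so lower well fluorescence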
rCAG bind conf – small molecules binding CAG repeat RNA – biochemical, fluorescence, confirmation; shares compounds with rCAG binder-1; r(CAG) RNA repeat, TO-PRO-1 dye displacement fluorescence; inhibition, % at 3 µM; 4,300 compounds, 70% hits; AID 652065, 2013;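 active means inhibition above a per-plate cutoff, the mean inhibition of sample wells plus 3 SD, cut at about 35% in these data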;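 further: loss of TO-PRO-1 fluorescence as compound displaces dye from 1x1 AA loop RNA; 0% = DMSO only wells and 100% = 100 µM mitoxantrone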
dCAG dye counter – displacement of TO-PRO-1 from CAG DNA duplex, counter-screen for rCAG RNA repeat binder project, biochemical, fluorescence, TO-PRO-1 dye, d(CAG) DNA oligo; shares compounds with rCAG binder-1; d(CAG) DNA oligo TO-PRO-1 dye displacement; inhibition, % at 3 µM; 4,300 compounds, 94% hits;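 active means inhibition above its plate's cutoff, the mean test-well inhibition plus 3 SD, cut at about 4.8% in these data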;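 further: 0% = DNA dye mix with DMSO and 100% = 100 µM mitoxantrone; hits displace the dye from DNA and so lower well fluorescence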
dCAG dye DR – inhibitors of DNA CAG/GTC TO-PRO-1 complex, dose response, counter-screen for rCAG RNA repeat binder project, biochemical, fluorescence, TO-PRO-1 dye | DNA CAG/GTC duplex TO-PRO-1 dye displacement fluorescence | shares compounds with rCAG binder-1 | IC50, µM | AID 686960, 2013 | 250 compounds, 20% hits; in the data active means IC50 below about 10 µM
dCAG TOPRO ctr – TO-PRO-1 dye complex inhibitors on d(CAG) DNA, dose response, counter-screen, biochemical, fluorescence, late stage. AID 720649, 2013. 30 compounds, 80% hits. shares compounds with rCAG binder-1. IC50, µM. d(CAG) DNA duplex TO-PRO-1 dye displacement
rCAG binder-2 – molecules binding r(CAG) RNA repeats, late stage dose response, late-stage follow-up, biochemical, fluorescence, dose response, powder samples | AID 720651, 2013 | IC50, µM | shares compounds with rCAG binder-1 | 30 compounds, 100% hits | r(CAG) RNA TO-PRO-1 dye displacement
Numbers without * were called inactive; i = inactive; u = inconclusive; x = no result shown. Unless noted, how the calls were made is not given here.

SMILES | V-ATPase pHluor | MPTP inh | T cell modulator | Exocytosis inh | Beta2AR agonist | rCAG binder-1 | rCAG bind conf | dCAG dye counter | others
O=C(Nc1ccc(F)cc1)OC1CC2CC1[C@H]1CCCCN1[C@H]2Cc1ccccc1 (stereo partly drawn) | x | x | x | x | x | 9 | x | x
O=C(Nc1nccs1)c1cc(-c2ccccc2)nc2ccccc12 | -3 | -5 | 102 | 0 | -5 | 4 | x | x
COC(=O)c1sc(SC)c(S(=O)(=O)C(C)C)c1N/N=C(\C#N)C(=O)c1ccccc1 | -1 | 13 | 765 | -4 | 3 | 52* | 71* | 22* | dCAG dye DR=4.3*
COc1ccc(-c2cc(=O)oc3c(C)c(OCc4nn[nH]n4)ccc23)cc1 | -2 | 2 | 180 | -7 | -12 | 39* | 23 | 5.7*
Cc1ccc([C@@H]2CC=C(C(=O)O)[C@H](c3cccc(Cl)c3)N2S(=O)(=O)c2ccccc2C)cc1 | 0 | 2 | 260 | 3 | 1 | 82* | 77* | 43*
Cc1ccc(-c2csc(N/N=C/c3ccco3)n2)cc1 | 1 | 2 | 200 | -3 | -4 | 18 | x | x
CC1=Nc2ccc(C)cc2/C1=C/c1c(N)n2c(S(=O)(=O)C(C)C)nsc2nc1=O | 1 | 8 | x | -1 | 13 | 80* | 75* | 37*
CCCC#C/C(CCC)=C1\c2ccccc2C(=O)N1c1ccccc1 | x | x | x | x | x | 7 | x | x
COC(=O)C[C@H]1CC[C@@H]2[C@@H](COc3ccc(NC(=O)Nc4cccc(C)c4)cc3C(=O)N2C)O1 | x | x | x | x | x | 7 | x | x
N#C/C(=C\c1ccc([N+](=O)[O-])o1)C(=O)Nc1ccc(F)cc1 | 114* | 4 | 156 | 86* | -60 | 52* | 30 | 14*
Cc1ccccc1OCC(=O)N/N=C/c1sc(=O)n(Cc2cccc(C(=O)O)c2)c1Cl | 0 | 0 | 234 | 2 | 9 | 46* | 40* | 11*
N#Cc1c(-c2ccccc2)cc(-c2ccccc2)nc1SCC(=O)NCC(=O)O | 0 | 2 | 147 | -2 | -2 | 41* | 37* | 10*
O=C(NCc1ccco1)/C(=C/c1ccc(C(F)(F)F)cc1)c1nc2ccccc2[nH]1 | 0 | 0 | 360 | 4 | -12 | 13 | x | x
COC1C(O)CCC2(CO2)C1C1(C)OC1CC=C(C)C (stereo not drawn) | x | x | x | x | x | -2 | x | x
CCOc1cc(C(c2c(C)[nH][nH]c2=O)c2c(C)[nH][nH]c2=O)ccc1OCc1ccc([N+](=O)[O-])cc1 | 4 | -4 | 504 | 4 | 16 | 39* | 42* | 14*
O=C(CSc1nnc(-c2ccccc2)n1-c1ccc(Cl)cc1)Nc1ccc(OCc2ccccc2)cc1 | x | x | x | x | x | 6 | x | x
O=C(O)c1ccc(N/N=C/C2=C(N3CCOCC3)C(=C\c3ccccc3)/CC2)cc1 | 0 | 3 | 240 | 3 | -39 | 72* | 75* | 36*
CS(=O)(=O)N(Cc1ccccc1)c1ccc(C(=O)Nc2ccccc2C(=O)O)cc1 | 4 | 2 | 286 | -14 | -1 | 65* | 57* | 13*
O=[N+]([O-])c1cc(Cl)ccc1N1CCN(c2cccc(C(F)(F)F)c2)CC1 | -4 | 11 | 516 | -1 | 5 | 0 | x | x
C=CCNC(=O)CN(C(=O)Cc1cccc(OC(F)(F)F)c1)c1cccc(Br)c1 | x | x | x | x | x | 0 | x | x
Cc1ccc(C(=O)COC(=O)c2ccc3c(c2)C(=O)N(c2cccc4ncccc24)C3=O)cc1 | 2 | 1 | 188 | 0 | 37 | 2 | x | x
C=CCOC(=O)N[C@H](c1ccc2ccccc2c1)[C@H](C)/C=C/CC(=O)OC | x | x | x | x | x | 1 | x | x
CC1CCc2sc(NC(=O)C3CC(Cl)=CCC3C(=O)O)c(C#N)c2C1 (stereo not drawn) | -1 | 1 | 172 | -2 | -9 | 49* | 42* | 13*
Brc1cccc(-c2nc3ccc(Br)cn3c2Cc2ccccc2)c1 | x | 1 | x | 0 | x | 49* | 12 | 6.2*
CCOc1ccc2nc(NC(=O)c3ccccn3)sc2c1 | -2 | 2 | 534 | 16 | 24 | 5 | x | x
SMILES | V-ATPase pHluor | MPTP inh | T cell modulator | Exocytosis inh | Beta2AR agonist | rCAG binder-1 | rCAG bind conf | dCAG dye counter | others
Cc1noc(NS(=O)(=O)c2ccc(NC(=O)COc3ccc(Cl)cc3Cl)cc2)c1C | -5 | 2 | i | -3 | -1 | 77* | 70* | 22* | dCAG dye DR=i;dCAG TOPRO ctr=3.6*;rCAG binder-2=1.3*
COc1ccccc1NC(=O)OC1CC2CC1[C@H]1CCCCN1[C@H]2C (stereo partly drawn) | x | x | x | x | x | 9 | x | x
COC(=O)[C@]12C[C@H](CC(=O)NCCCCc3ccccc3)C(=O)N(Cc3ccco3)C1=C[C@H](C(C)(C)C)O[C@@H]2C | x | x | x | x | x | 0 | x | x
COc1ccc(NC(=O)CSc2nnc(-c3n[nH]c4c3CCC4)n2N)cc1OC | x | x | x | x | x | 0 | x | x
O=c1nc2s/c(=C\c3ccc(-c4ccccc4[N+](=O)[O-])o3)c(=O)n2nc1-c1ccccc1 | -2 | 5 | x | -6 | 0 | 46* | 51* | 25*
O=C(Nc1ccccc1C(=O)O)/C(=C/c1ccc(Cl)cc1Cl)NC(=O)c1ccco1 | -2 | 0 | 422 | 23 | -4 | 52* | 27 | 6.0*
